Source: ChEMBL document CHEMBL3091283, “Selective cannabinoid receptor type 2 (CB2) agonists: optimization of a series of purines leading to the identification of a clinical candidate for the treatment of osteoarthritic pain” (J Med Chem, 2013)
Values belong to the compound of their own block, whether it stands above or below them.

What was measured:
[1] = AUC in Sprague-Dawley rat at 3 mg/kg, po; assay type: ADME, organism-based; design: dose 3 mg/kg, route oral; settings: plasma
[2] = Lipophilicity, log P of the compound; assay type: physicochemical; settings: octanol/water
[3] = Aqueous solubility in simulated GI fluid at pH 6.8; assay type: physicochemical
[4] = Volume of distribution in Sprague-Dawley rat at 1 mg/kg, iv; assay type: ADME, organism-based; design: dose 1 mg/kg, route intravenous; settings: in vivo
Procedure, shortened: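 Male Sprague–Dawley rats were given 1 mg/kg iv. Clearance and volume of distribution were derived from plasma pharmacokinetics.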

[5] = Oral bioavailability in Sprague-Dawley rat at 1 mg/kg; assay type: ADME, organism-based; settings: in vivo
Procedure, shortened: (§1)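 Male Sprague-Dawley rats dosed 1 mg/kg iv and 1 mg/kg po. Clearance, volume of distribution, oral half-life, AUC, Cmax and bioavailability calculated from plasma levels.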

[6] = Oral bioavailability in Beagle dog at 3 mg/kg; assay type: ADME, organism-based, Canis lupus familiaris; settings: in vivo
Procedure, shortened: (§2)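 Male beagle dogs given 1 mg/kg iv and 3 mg/kg po. Plasma PK parameters derived: clearance, volume of distribution, oral half-life, AUC, Cmax and oral bioavailability.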

MDR1 [7] = assay: MDR1-mediated transport in MDCK cells assessed as permeability from basolateral to apical side at 5 uM; assay type: ADME, cell-based, Canis lupus familiaris; settings: dog, read-out: permeability
Procedure, shortened: (§3)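 Transport measured across MDCK-MDR1 monolayers at 5 μM, with and without inhibitor. A→B and B→A fluxes recorded in cm/s × 10−6; efflux ratio taken as B→A over A→B.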

[8] = Ratio of drug level in brain to plasma in rat; assay type: ADME; settings: read-out: BPR
[9] = Cmax in Beagle dog at 1 mg/kg, iv and 3 mg/kg, po; assay type: ADME, organism-based, Canis lupus familiaris; settings: in vivo; procedure, shortened: as §2
[10] = Volume of distribution in Beagle dog at 1 mg/kg, iv and 3 mg/kg, po; assay type: ADME, organism-based, Canis lupus familiaris; settings: in vivo; procedure, shortened: as §2
[11] = AUC in Beagle dog at 1 mg/kg, iv and 3 mg/kg, po; assay type: ADME, organism-based, Canis lupus familiaris; settings: plasma; procedure, shortened: as §2
MDR1 [12] = assay: MDR1-mediated transport in MDCK cells assessed as permeability from apical to basolateral side at 5 uM; assay type: ADME, cell-based, Canis lupus familiaris; settings: dog, read-out: permeability; procedure, shortened: as §3
[13] = AUC in Sprague-Dawley rat at 1 mg/kg, iv and 1 mg/kg, po; assay type: ADME, organism-based; settings: plasma; procedure, shortened: as §1
[14] = Cmax in Sprague-Dawley rat at 1 mg/kg, iv and 1 mg/kg, po; assay type: ADME, organism-based; settings: in vivo; procedure, shortened: as §1

Compound: CCN1CCN(c2nc(C)nc3c2nc(-c2ccccc2Cl)n3CCOC)CC1.Cl
AUC [1]: < 50 ng·h/mL

Compound: CCN1CCN(c2nc(C)nc3[nH]c(-c4ccccc4Cl)nc23)CC1
logP [2]: 3.7

Compound: CCN1CCN(c2nc(C)nc3c2nc(-c2ccccc2Cl)n3CC2CCOCC2)CC1.Cl
Vd [4]: 5 L/kg
bioavailability [5]: 27%
logP [2]: 3.4

Compound: COCCn1c(-c2ccccc2Cl)nc2c(N3CCN(CCF)CC3)nc(C)nc21.Cl
AUC [1]: < 50 ng·h/mL

Results, then the compound that gave them:

solubility [3]: > 100 µM
Compound: CCN1CCN(c2nc(C)nc3c2nc(-c2ccccc2Cl)n3C)CC1.Cl

bioavailability [6]: 76%
Papp B→A at 5 µM (MDR1 [7]): 3.1 ×10⁻⁶ cm/s
Vd [4]: 6 L/kg
Kp [8]: 0.9
Cmax [9]: 352 ng/mL
Vd [10]: 5.5 L/kg
bioavailability [5]: 67%
AUC [11]: 1940 ng·h/mL
Papp A→B at 5 µM (MDR1 [12]): 3.1 ×10⁻⁶ cm/s
AUC [13]: 265 ng·h/mL
Cmax [14]: 60 ng/mL
solubility [3]: > 100 µM
logP [2]: 3.1
Compound: Cc1nc(N2CCN(C)CC2)c2nc(-c3ccccc3Cl)n(C3CCOCC3)c2n1.Cl

bioavailability [6]: 60%
Papp B→A at 5 µM (MDR1 [7]): 43 ×10⁻⁶ cm/s
Vd [4]: 1.9 L/kg
Cmax [9]: 62 ng/mL
Vd [10]: 9.2 L/kg
bioavailability [5]: 43%
AUC [11]: 286 ng·h/mL
Papp A→B at 5 µM (MDR1 [12]): 42 ×10⁻⁶ cm/s
AUC [13]: 312 ng·h/mL
Cmax [14]: 76 ng/mL
solubility [3]: > 100 µM
Compound: Cc1nc(N2CCN(C)CC2)c2nc(-c3ccccc3Cl)n(CCS(C)(=O)=O)c2n1.Cl

logP [2]: 3.2
Compound: Cc1nc(N2CCN(C)CC2)c2nc(-c3ccccc3Cl)n([C@@H]3CCOC3)c2n1
